In the library only some 1.4% were active in any assay of this set; here they are far more common.
CTSL1 counter: Fasciola hepatica cathepsin L1 inhibitors, primary screen, counter-screen for PFM18AAP inhibitor project, biochemical, QFRET, fluorogenic peptide substrate | recombinant F. hepatica cathepsin L1, Z-Leu-Arg-MCA fluorescence | inhibition, % at 5.96 µM | 300,000 tested, 0.49% active | AID 1906, 2009;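 active = inhibition above the mean of all tested compounds plus 3 SD, set per screening campaign, cut at about 17% in these data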;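 also: 0% = plate median of test compound wells and 100% = 1 µM Z-Phe-Ala-diazomethylketone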
ATG4B inhibitor: ATG4B protease inhibitors, primary screen, biochemical, fluorescence, uHTS. AID 504462, 2011. 340,000 tested, 0.51% active. inhibition, % at 8.33 µM. Cysteine protease ATG4B (Homo sapiens), Q9Y4P1. ATG4B cleavage of LC3-PLA2, NBD-HPC fluorescence, 1 h; in the data active = inhibition above about 40%
Diaphorase act: compounds boosting diaphorase resazurin reduction – biochemical, uHTS, resorufin fluorescence, counter-screen for diaphorase-coupled primary assays, primary screen; Diaphorase/resazurin coupled assay, 16 min; active compounds read high; 1 = vehicle wells, 0 = NADH-free wells; activation factor at 20 µM; 190,000 tested, 0.005% active; AID 1229, 2008;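 active = diaphorase activity raised at least twofold by the compound at 20 µM; inactive = activation factor below 2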
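Material: bacterial diaphorase enzyme (C. kluyveri); amount: enzyme 0.07 U/mL final; reagent: NADH substrate 0.114 mM plus resazurin dye 0.1 mM, final; doses: single compound dose of 20 µM, 1% DMSO final; timing: 16 min enzyme reaction, ambient temperature; measured by: fluorescence of resorufin, 544 nm excitation, 590 nm emission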
HKDC1 inhibitor: HKDC1 hexokinase inhibitors, primary screen, biochemical, fluorescence, uHTS. recombinant HKDC1, G6PDH/diaphorase resazurin coupled fluorescence. inhibition, % at 20 µM. 340,000 tested, 0.16% active;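 active = inhibition above about 35% when tested at 20 µM, limit read from the data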;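 also: plate controls were DMSO wells with enzyme for no effect and DMSO wells lacking enzyme for full effect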
Target sequence (Q2TB90 whole entry, looked up): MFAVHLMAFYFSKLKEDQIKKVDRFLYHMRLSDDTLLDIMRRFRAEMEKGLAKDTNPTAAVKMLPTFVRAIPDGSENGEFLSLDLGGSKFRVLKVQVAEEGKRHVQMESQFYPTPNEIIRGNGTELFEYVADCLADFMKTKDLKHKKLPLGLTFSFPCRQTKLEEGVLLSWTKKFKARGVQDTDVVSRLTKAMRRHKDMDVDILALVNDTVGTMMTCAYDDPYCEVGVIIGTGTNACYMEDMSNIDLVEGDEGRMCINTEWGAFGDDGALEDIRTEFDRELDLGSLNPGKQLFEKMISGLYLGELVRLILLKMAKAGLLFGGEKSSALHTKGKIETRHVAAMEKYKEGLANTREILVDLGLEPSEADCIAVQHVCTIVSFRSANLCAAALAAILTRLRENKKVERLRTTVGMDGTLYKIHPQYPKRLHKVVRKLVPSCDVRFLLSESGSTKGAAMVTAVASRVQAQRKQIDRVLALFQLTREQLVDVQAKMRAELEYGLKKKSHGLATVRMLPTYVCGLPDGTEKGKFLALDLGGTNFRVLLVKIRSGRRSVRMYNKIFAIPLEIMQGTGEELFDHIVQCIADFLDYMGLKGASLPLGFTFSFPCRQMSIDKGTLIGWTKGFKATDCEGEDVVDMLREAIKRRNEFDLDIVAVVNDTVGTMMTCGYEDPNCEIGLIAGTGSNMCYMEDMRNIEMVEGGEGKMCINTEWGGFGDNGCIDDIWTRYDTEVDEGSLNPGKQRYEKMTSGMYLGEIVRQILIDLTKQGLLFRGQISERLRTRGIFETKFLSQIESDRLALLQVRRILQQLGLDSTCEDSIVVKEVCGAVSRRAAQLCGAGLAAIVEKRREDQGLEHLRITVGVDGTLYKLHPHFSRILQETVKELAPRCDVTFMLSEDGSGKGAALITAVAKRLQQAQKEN
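Assay system – recombinant HKDC1 (HK5) hexokinase enzyme, produced in-house · Input – HKDC1 at 5 µg/mL · Reagent – glucose plus 1 mM ATP as hexokinase substrates · Timing – 90 min reaction incubation at room temperature, dark · Measured by – G6PDH/diaphorase-coupled fluorescence, 1 mM NADP, 100 µM resazurin, 525/613 nm · Benchmarks – DMSO-enzyme wells negative, buffer-substituted wells positive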
Diaphorase inh: diaphorase inhibitors and chemical oxidizers, primary screen, counter-screen for diaphorase-coupled primary assays, biochemical, uHTS, resorufin fluorescence | AID 1217, 2008 | diaphorase resazurin-to-resorufin fluorescence, NADH, 16 min; bacterial (C. kluyveri) enzyme, not human | 190,000 tested, 0.69% active | inhibition, % at 20 µM;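 active = primary screen inhibition at 20 µM above a set limit, cut at about 50% in these data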;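 also: plate controls were DMSO with full reaction for no effect and wells lacking NADH for full effect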
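Test system: bacterial diaphorase enzyme (C. kluyveri); Quantity: 0.14 U/mL diaphorase, enzyme working solution; Times: reaction incubation of 16 min at room temperature; Measured by: fluorescence of resorufin formed from resazurin, Ex 544/Em 590 nm; Benchmarks: positive control minus NADH, DMSO neutral control.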
Active calls of the source: *; . = no result shown.

SMILES	CTSL1 counter	ATG4B inhibitor	Diaphorase act	HKDC1 inhibitor	Diaphorase inh
O=C(N/N=C/c1ccc(-c2ccccc2[N+](=O)[O-])o1)c1cccnc1	2	-7	0.4	13	59*
O=C(Cn1ncc2c1-c1ccccc1OC2)N(Cc1ccco1)C1CCCCC1	62*	1	0.9	1	14
COc1ccc(C(=O)N2CCN(c3nc(C4CC4)nc4sc(C)c(C)c34)CC2)cc1	2	30	.	-1	.
O=[N+]([O-])C1=CC=C2C(=NC3(CCCCC3)N2O)C1=NCCO	5	4	0.2	9	76*
N#CCCn1cc(/C=C2\NC(=S)N(c3ccccc3)C2=O)c(-c2ccc(F)cc2)n1	5	17	0.2	-4	85*
Cc1cc(C)c(S(=O)(=O)Nc2ccc3c4c(cccc24)CC3)c(C)c1	2	11	0.9	4	12
NCCCC[C@H]1NC(=O)[C@H](CCC(=O)O)NC(=O)c2cc([N+](=O)[O-])cc(I)c2OCC[C@@H](C(N)=O)NC1=O	1	44*	0.7	10	32
O=C(COc1ncnc2sccc12)NC1CCCCC1	.	12	.	-5	.
COc1ccc(CN(CCC(c2ccccc2)c2ccco2)C(=O)c2ccco2)cc1 (stereo not given)	23*	9	0.8	6	19
Cc1cc(C(=O)CCl)c(C)n1CCc1ccc(F)cc1	23*	6	0.9	28	10
Cc1ccc(/C=N/Nc2nncc(-c3ccccc3)n2)o1	1	1	0.9	3	9
N#C/C(=C\c1ccccc1)C(=O)NNS(=O)(=O)c1ccc(Br)cc1	.	-1	.	5	.
COc1ccccc1NS(=O)(=O)c1ccc(Cl)c(NC(=O)C(C)N2C(=O)c3ccccc3C2=O)c1 (stereo not given)	25*	1	0.8	-5	18
O=C(NCCO)/C(=C\c1cccs1)NC(=O)c1cccs1	18*	9	1.1	-5	-5
Cc1cc(C(=O)COc2ccc(F)cc2Br)c(C)n1C1CC1	.	0	.	-1	.
O=C(NNC(=O)C1CC(c2cccs2)=NO1)Nc1ccccc1 (stereo not given)	-2	-9	.	0	.
O=C(Cn1cnc2ccccc2c1=O)c1ccc(OC(F)F)cc1	-3	-5	.	-5	.
N[C@@H](Cc1cc(I)c(Oc2cc(I)c(O)c(I)c2)c(I)c1)C(=O)O	0	45*	.	8	.
Cc1ccc(/C=N/n2c(C3CCCCC3)n[nH]c2=S)cc1	7	-4	.	1	.
O=C1CN(C(=O)NCC(=O)N[C@@H](C(=O)O)c2ccccc2)c2ccccc2N1	-6	-2	.	-5	.
O=C(NC1CCCCC1)c1sc(=S)n2c1[nH]c(=O)c1ccccc12	9	37	0.6	20	43
Cc1nc(NC2CCCCC2)c2nnn(Cc3ccccc3Cl)c2n1	2	-3	.	3	.
CC(C)(C)C(=O)Nc1ccc(C(=O)COC(=O)C2=COCCO2)cc1	.	-16	.	6	.
Cc1ccc(NC2=C/C(=N/S(=O)(=O)c3cccs3)c3ccccc3C2=O)cc1C	19*	-1	0.9	15	11
COCCn1cnc2c1c(=O)n(CC(=O)NC(=O)NC(C)(C)C)c(=O)n2Cc1ccccc1	.	-6	.	-6	.
SMILES	CTSL1 counter	ATG4B inhibitor	Diaphorase act	HKDC1 inhibitor	Diaphorase inh
CCOC(=O)/C=C/C(=O)Nc1ccc(-c2nnc3n2CCCCC3)cc1	37*	-5	.	-6	.
O=[N+]([O-])c1cc(O)c2ncccc2c1	11	0	0.5	10	52*
CCOc1ccc(CN(C)c2ccc(S(=O)(=O)N3CCN(C)CC3)cc2[N+](=O)[O-])cc1OC	.	-8	.	-1	.
Cc1cc(C)c2[nH]c(O)c(N=NC3=NC(=O)CS3)c2c1	8	-5	.	0	.
Cc1cc(C)c[n+](C2=C([O-])c3ccccc3C(=O)/C2=N\S(=O)(=O)c2cccs2)c1	13	2	0.8	15	22
O=C(N/N=C/c1ccco1)c1cccc(N2Cc3ccccc3C2)c1	1	5	0.4	11	60*
CCCN(CC1CC1)c1nc(N)c2c(N)nc(OC)cc2c1C#N	1	-12	0.5	22	52*
Cc1ccccc1Nc1nc(N)nc(COC(=O)c2ccco2)n1	.	4	.	1	.
Cc1nn(-c2ccccc2)c(N2CCCC2)c1/C=C1\N=C(c2ccc(OC(C)C)cc2)OC1=O	74*	-5	0.8	2	17
Cc1cccc(C(=O)NC(=S)Nc2ccccc2C(=O)O)c1	2	0	0.5	-10	51*
COc1ccccc1CNC(=O)CCS(=O)(=O)c1ccc(Cl)cc1	29*	-2	.	0	.
COc1cc(C(=O)O/N=C2\C=CC(=O)C=C2C)cc(OC)c1OC	2	0	0.4	-7	58*
CCOc1c(O)ccc(/C=C2\SC(=S)NC2=O)c1[N+](=O)[O-]	6	5	0.5	-14	54*
COc1ccc(/C=C2\Sc3ccc(C(=O)N4CCc5ccccc5C4)cc3N(C)C2=O)cc1	0	.	0.7	.	33
COc1ccc(NC(=O)c2ccc(C)cc2)c[n+]1[O-]	.	3	.	0	.
CCCCCCCC/C=C\CCCCCCCC(=O)O	6	22	.	8	.
Cc1cccc(C(=O)NC2C(=O)NNC2c2ccc(Cl)cc2)c1 (stereo not given)	-1	-14	0.5	-2	52*
COc1ccc(OC)c(CCNC(=O)c2ccc(NC3=NC4CS(=O)(=O)CC4S3)cc2)c1 (stereo not given)	-4	-5	.	-6	.
CCn1c(COc2cccc(C)c2)nnc1SCC(=O)CC(=O)Nc1ccccc1OC	17*	-5	0.8	-1	24
Oc1ccc(CN2CCCCC2)c2cccnc12	2	5	0.4	-6	58*
COc1ccc2cc(C(c3nnnn3C(C)(C)C)N3CCc4ccccc4C3)c(=O)[nH]c2c1 (stereo not given)	1	.	0.5	.	52*
O=C(NCCS(=O)(=O)NCc1ccc2c(c1)OCO2)c1ccccc1	-2	-2	.	-4	.
O=c1cc(-c2ccc(O)c(O)c2)oc2cc(O)c(C3OC(CO)C(O)C(O)C3O)c(O)c12 (stereo not given)	4	-28	0.4	0	60*
Cc1c(/C=N/Nc2ccc(F)cc2)c(O)n(C)c(=O)c1C#N	6	2	0.4	4	56*
N#CN(CC(N)=O)c1nc(N2CCCCC2)nc(N2CCCCC2)n1	25*	-1	0.9	-3	10
